From ChEMBL document CHEMBL1134642, “Dicationic bis(9-methylphenazine-1-carboxamides): relationships between biological activity and linker chain structure for a series of potent topoisomerase targeted anticancer drugs” (J Med Chem, 2001)
pIC50: −log10 of the molar value.

Columns and labels:
[1] = Inhibitory concentration required to reduce cell number to 50% of control cultures in JLc(Jurkat human leukemia); type: functional
In short: (§1)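 Murine P388 leukemia, Lewis lung carcinoma (LL), and human Jurkat leukemia (JLC) cells, plus amsacrine- and doxorubicin-resistant Jurkat derivatives (JLA, JLD), were grown with drug. Seeding per well was 4.5×10^3 (P388), 10^3 (LL) and 3.75×10^3 (Jurkat). Exposure was 3 days (P388) or 4 days (others). Growth was read by [3H]TdR uptake (P388) or sulforhodamine assay. IC50 is the drug concentration (nM) halving cell number versus controls. Ratios are JLA/JLC and JLD/JLC IC50. Independent assays were run in duplicate.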

[2] = system: Lewis lung carcinoma cell line; assay: Inhibitory concentration required to reduce cell number to 50% of control cultures in LL(Lewis lung carcinoma cell line); type: functional, cell-based; settings: Mus musculus; in short: as §1
[3] = system: P388; assay: Inhibitory concentration required to reduce cell number to 50% of control cultures in P388 (murine leukemia cell line); type: functional, cell-based; settings: Mus musculus; in short: as §1
[4] = Ratio of IC50 values obtained from Jurkat lines, (JLa /JLc); type: functional, Homo sapiens; in short: as §1
[5] = Ratio of IC50 values obtained from Jurkat lines, (JLd /JLc); type: functional, Homo sapiens; in short: as §1
[6] = system: HT-29; assay: Inhibitory concentration required to reduce cell growth to 50% of control cultures in the HT-29 human cell line; type: functional
[7] = system: MCF7; assay: Inhibitory concentration required to reduce cell growth to 50% of control cultures in the MCF-7 human cell line; type: functional
[8] = Inhibitory concentration required to reduce cell growth to 50% of control cultures in the NCI-ADR human cell line; type: functional; settings: NCI/ADR-RES
[9] = system: SK-OV-3; assay: Inhibitory concentration required to reduce cell growth to 50% of control cultures in the SKOV3 human cell line; type: functional
[10] = Average GI50 value for the drug over the whole cell line panel; type: functional
[11] = system: CAKI-1; assay: Inhibitory concentration required to reduce cell growth to 50% of control cultures in the CAK1 human cell line; type: functional
[12] = system: HCT-116; assay: Inhibitory concentration required to reduce cell growth to 50% of control cultures in the HTC116 human cell line; type: functional
[13] = Concentration of the drug to reduce cell number to 50% of controls in AuxB1 cell line; type: functional, cell-based
[14] = system: D3F; assay: Concentration of the drug to reduce cell number to 50% of controls in D3F cell line; type: functional, cell-based
[15] = system: HT-29; assay: Inhibitory concentration of the drug resulting in inhibition of cell growth to 50% of controls in HT-29 (human colon); type: functional, cell-based
[16] = system: MOLT-4; assay: Inhibitory concentration of the drug resulting in inhibition of cell growth to 50% of controls in MOLT-4 (human leukemia); type: functional, cell-based
[17] = system: Mus musculus; assay: In vivo activity in colon 38 model for tumor growth delay after i.p. administration of 13.3 mg/kg in C57/B1 mice; type: functional; settings: route intraperitoneal
In short: (§2)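 Treatment started at about 4 mm diameter, with 5 mice per group. Hydrochloride salts in distilled water were given intraperitoneally at 0.01 mL/g, q4d × 3. Calliper measurements were taken three times weekly; volume = 0.52·a²·b. Growth delay is the time for mean tumour volume to reach 4-fold pretreatment volume.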

[18] = system: Mus musculus; assay: In vivo activity in colon 38 model for tumor growth delay after i.p. administration of 20 mg/kg in C57/B1 mice; type: functional; settings: route intraperitoneal; in short: as §2
[19] = system: Mus musculus; assay: In vivo activity in colon 38 model for tumor growth delay after i.p. administration of 8.9 mg/kg in C57/B1 mice; type: functional; settings: route intraperitoneal; in short: as §2
[20] = system: U-937; assay: Inhibitory concentration of the drug resulting in inhibition of cell growth to 50% of controls in U937 (human leukemia); type: functional, cell-based
[21] = Ratio of IC50 values obtained from D3F-C10 and D3F cell lines; type: functional
[22] = Ratio of IC50 values obtained from CHrC5 and AuxB1 cell lines; type: functional
[23] = system: Mus musculus; assay: In vivo activity in HT-29 model for tumor growth delay after i.p. administration of 13.3 mg/kg in nude mice; settings: route intraperitoneal
[24] = system: Mus musculus; assay: In vivo activity in colon 38 model for tumor growth delay after i.p. administration of 30 mg/kg in C57/B1 mice; type: functional; settings: route intraperitoneal; in short: as §2
[25] = system: Mus musculus; assay: In vivo activity in HT-29 model for tumor growth delay after i.p. administration of 20 mg/kg in nude mice; settings: route intraperitoneal

Cc1cccc2nc3cccc(C(=O)NCCCNCCCNCCCNC(=O)c4cccc5nc6cccc(C)c6nc45)c3nc12
pIC50 [1]: 8.89 | pIC50 [2]: 7.51 | pIC50 [3]: 6.37 | Ratio [4]: 0.5 | Ratio [5]: 1

Cc1cccc2nc3cccc(C(=O)NCCN(C)CCCN(C)CCNC(=O)c4cccc5nc6cccc(C)c6nc45)c3nc12
GI50 [6]: < 10 nM | pIC50 [1]: 10.10 | pIC50 [2]: 9.52 | GI50 [7]: < 10 nM | GI50 [8]: < 0.1 nM | pIC50 [3]: 8.80 | GI50 [9]: < 0.1 nM | GI50 [10]: 0.29 nM | Ratio [4]: 0.4 | Ratio [5]: 0.8 | GI50 [11]: < 0.1 nM | GI50 [12]: < 0.1 nM

Cc1cccc2nc3cccc(C(=O)NCCCNCCCCNCCCNC(=O)c4cccc5nc6cccc(C)c6nc45)c3nc12
GI50 [6]: 366 nM | pIC50 [1]: 8.06 | pIC50 [2]: 6.95 | GI50 [7]: 74 nM | GI50 [8]: 906 nM | pIC50 [3]: 6.06 | GI50 [9]: 13600 nM | GI50 [10]: 2000 nM | Ratio [4]: 0.2 | Ratio [5]: 1.2 | GI50 [11]: 8280 nM | GI50 [12]: 335 nM

Cc1cccc2nc3cccc(C(=O)NCCNCCCNCCNC(=O)c4cccc5nc6cccc(C)c6nc45)c3nc12
pIC50 [1]: 9.62 | pIC50 [2]: 8.92 | pIC50 [3]: 8.13 | Ratio [4]: 0.7 | Ratio [5]: 0.6

Cc1cccc2nc3cccc(C(=O)NCCCN4CCN(CCCNC(=O)c5cccc6nc7cccc(C)c7nc56)CC4)c3nc12
pIC50 [1]: 8.89 | pIC50 [2]: 9.34 | pIC50 [3]: 7.32 | Ratio [4]: 0.8 | Ratio [5]: 0.7

Cc1cccc2nc3cccc(C(=O)NCCN(C)C)c3nc12
pIC50 [1]: 6.68 | pIC50 [2]: 7.41 | pIC50 [3]: 7.74 | Ratio [4]: 1.1 | Ratio [5]: 1.1

Cc1cccc2nc3cccc(C(=O)NCCCCNCCCCNCCCCNC(=O)c4cccc5nc6cccc(C)c6nc45)c3nc12
pIC50 [1]: 7.17 | pIC50 [2]: 6.54 | pIC50 [3]: 6.05 | Ratio [4]: 0.3 | Ratio [5]: 0.9

Cc1cccc2cc3cccc(C(=O)NCCN(C)C)c3nc12
pIC50 [1]: 7.34 | pIC50 [2]: 8.25 | Ratio [4]: 4.6 | Ratio [5]: 4.8

CCCN(CCNC(=O)c1cccc2nc3cccc(C)c3nc12)CCN(CCC)CCNC(=O)c1cccc2nc3cccc(C)c3nc12
pIC50 [1]: 7.34 | pIC50 [2]: 6.92 | pIC50 [3]: 6.60 | Ratio [4]: 0.5 | Ratio [5]: 0.8

Cc1cccc2nc3cccc(C(=O)NCCNCCNCCNC(=O)c4cccc5nc6cccc(C)c6nc45)c3nc12
pIC50 [13]: 8.43 | pIC50 [14]: 8.36 | GI50 [6]: < 10 nM | pIC50 [15]: 10.10 | pIC50 [1]: 9.74 | pIC50 [2]: 8.55 | pIC50 [16]: 11.21 | GI50 [7]: < 10 nM | Growth delay [17]: 4 days | Growth delay [18]: 7 days | Growth delay [19]: 2.8 days | GI50 [8]: 15 nM | pIC50 [3]: 7.68 | GI50 [9]: < 10 nM | pIC50 [20]: 10.33 | GI50 [10]: 13 nM | Ratio [21]: 0.91 | Ratio [4]: 0.5 | Ratio [5]: 0.9 | GI50 [11]: < 10 nM | GI50 [12]: < 10 nM | Ratio [22]: 47.1 | Growth delay [23]: 2.4 days

Cc1cccc2nc3cccc(C(=O)NCCCCN4CCN(CCCCNC(=O)c5cccc6nc7cccc(C)c7nc56)CC4)c3nc12
pIC50 [1]: 8.96 | pIC50 [2]: 9.47 | pIC50 [3]: 7.02 | Ratio [4]: 0.5 | Ratio [5]: 0.5

Cc1cccc2nc3cccc(C(=O)NCCCNCCNCCCNC(=O)c4cccc5nc6cccc(C)c6nc45)c3nc12
GI50 [6]: 27 nM | pIC50 [1]: 8.77 | pIC50 [2]: 7.46 | GI50 [7]: 24 nM | GI50 [8]: 8030 nM | pIC50 [3]: 6.13 | GI50 [9]: 8890 nM | GI50 [10]: 524 nM | Ratio [4]: 0.4 | Ratio [5]: 1.3 | GI50 [11]: 1000 nM | GI50 [12]: 21 nM

Cc1ccc(Cl)c2nc3cccc(C(=O)NCCNCCNCCNC(=O)c4cccc5nc6c(Cl)ccc(C)c6nc45)c3nc12
pIC50 [1]: 9.22 | pIC50 [2]: 8.00 | pIC50 [3]: 7.43 | Ratio [4]: 0.4 | Ratio [5]: 0.8

CCN(CCNC(=O)c1cccc2nc3cccc(C)c3nc12)CCN(CC)CCNC(=O)c1cccc2nc3cccc(C)c3nc12
pIC50 [1]: 7.80 | pIC50 [2]: 7.32 | pIC50 [3]: 6.77 | Ratio [4]: 0.6 | Ratio [5]: 0.7

Cc1cccc2nc3cccc(C(=O)NCCN(C)CCN(C)CCNC(=O)c4cccc5nc6cccc(C)c6nc45)c3nc12
pIC50 [1]: 8.28 | pIC50 [2]: 7.70 | pIC50 [3]: 7.48 | Ratio [4]: 0.4 | Ratio [5]: 0.6

Cc1ccc(C)c2nc3c(C(=O)NCCNCCNCCNC(=O)c4cccc5nc6c(C)ccc(C)c6nc45)cccc3nc12
pIC50 [13]: 8.35 | pIC50 [14]: 8.19 | pIC50 [15]: 9.82 | pIC50 [1]: 9.22 | pIC50 [2]: 8.41 | pIC50 [16]: 10.17 | Growth delay [17]: 2.4 days | Growth delay [18]: 4.4 days | Growth delay [24]: 7.5 days | Growth delay [19]: 2.8 days | pIC50 [3]: 8.08 | pIC50 [20]: 9.28 | Ratio [21]: 0.77 | Ratio [4]: 0.5 | Ratio [5]: 0.6 | Ratio [22]: 30.3 | Growth delay [25]: 7.8 days

Cc1cccc2nc3cccc(C(=O)NCCN4CCN(CCNC(=O)c5cccc6nc7cccc(C)c7nc56)CC4)c3nc12
pIC50 [1]: 7.96 | pIC50 [2]: 7.92 | pIC50 [3]: 5.65 | Ratio [4]: 0.6 | Ratio [5]: 0.9

O=C1c2cccc3cccc(c23)C(=O)N1CCNCCCNCCN1C(=O)c2cccc3cccc(c23)C1=O [ELINAFIDE]
pIC50 [15]: 9.82 | pIC50 [1]: 9.15 | pIC50 [2]: 7.96 | pIC50 [16]: 10.43 | pIC50 [3]: 8.82 | pIC50 [20]: 9.47 | Ratio [4]: 0.3 | Ratio [5]: 0.6
